The text below walks through data of ChEMBL document CHEMBL1134785, “Synthesis and biological evaluation of prostaglandin-F alkylphosphinic acid derivatives as bone anabolic agents for the treatment of osteoporosis” (J Med Chem, 2001).

Test [1] concerns the target T1, Prostaglandin E2 receptor EP1 subtype (Homo sapiens, UniProt P34995).
T1 sequence (P34995 whole entry): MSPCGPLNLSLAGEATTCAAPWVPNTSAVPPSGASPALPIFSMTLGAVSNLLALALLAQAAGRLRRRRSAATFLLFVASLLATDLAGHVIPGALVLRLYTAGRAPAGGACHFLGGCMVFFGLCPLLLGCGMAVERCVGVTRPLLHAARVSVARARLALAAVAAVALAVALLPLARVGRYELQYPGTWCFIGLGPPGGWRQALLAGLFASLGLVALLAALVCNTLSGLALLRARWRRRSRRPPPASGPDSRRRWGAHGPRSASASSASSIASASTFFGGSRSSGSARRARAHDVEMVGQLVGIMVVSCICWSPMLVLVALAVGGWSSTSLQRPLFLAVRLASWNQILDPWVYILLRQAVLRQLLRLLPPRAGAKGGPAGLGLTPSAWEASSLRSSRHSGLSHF
The test can be described thus: In vitro binding at EP1 human prostaglandin receptor using [3H]PGE-2 as radioligand. In outline:
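hEP1 transiently expressed in COS-7 cells by the hFP transfection and membrane protocol, with membranes in TME buffer pH 6.0. Competition binding used 5 nM [3H]PGE2, 1 h at 23 °C, filtration and scintillation counting.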

Test [2] concerns Rattus norvegicus. The test can be described thus: Mineralizing surface/bone surface(%) measured Histomorphometrically after a dose of 10 ug/kg in proximal tibial metaphysis. Format: functional. Summed up: (§1)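 Ovariectomized six-month-old rats, 6-8 per group, were dosed subcutaneously once daily at 0.01–3.0 mg/kg for 60 days, starting 60 days after surgery. Vehicle was acetate-buffered saline, methylcellulose and polyoxyethylenesorbitan monooleate. Labels were xylenol orange 90 mg/kg pretreatment and calcein 10 mg/kg at 14 and 4 days before necropsy. Histomorphometry covered the proximal tibial metaphysis, 1–4 mm distal to the growth plate–metaphyseal junction. ANOVA/LSD versus vehicle.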

Test [3] concerns Rattus norvegicus. Put plainly: Bone Volume /Tissue Volume (%)measured Histomorphometrically after a dose of 3000 ug/kg in proximal tibial metaphysis. Format: functional. The following applies: at 3000 µg/kg.
In test [4] the test system is Rattus norvegicus. The test can be described thus: Mineralizing surface/bone surface(%) measured Histomorphometrically after a dose of 300 ug/kg in proximal tibial metaphysis. Format: functional. Summed up:
as §1

Test [5] has as its system Rattus norvegicus. Put plainly: Bone formation rate/bone volume (%/year)bone measured Histomorphometrically after a dose of 10 ug/kg in proximal tibial metaphysis. Format: functional. To be noted: at 10 µg/kg.
Test [6] relates to Rattus norvegicus. The test can be described thus: Bone formation rate/tissue volume (%/year) bone measured histomorphometrically after a dose of 3000 ug/kg in proximal tibial metaphysis. The following applies: at 3000 µg/kg. Format: functional.
The subject of test [7] is Rattus norvegicus. Put plainly: Endosteal eroded surface(%) measured Histomorphometrically after a dose of 10 ug/kg in tibial diaphysis. Format: functional. Summed up: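 Tibial histomorphometry in 6-month-old rats, OVX 60 days before treatment, then daily injection for 60 days. Vehicle was acetate-buffered saline with methylcellulose and polyoxyethylenesorbitan monooleate. Rats received xylenol orange 90 mg/kg before treatment and calcein 10 mg/kg at 14 and 4 days pre-sacrifice. Rats were killed by cardiac puncture under ketamine/xylazine. Groups were compared with vehicle by ANOVA plus LSD test.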

Test [8] has as its system Rattus norvegicus. The test can be described thus: Mineral apposition rate ([…])bone measured Histomorphometrically after a dose of 10 ug/kg in proximal tibial metaphysis. Format: functional. Summed up:
as §1

Test [9] deals with Rattus norvegicus. The test can be described thus: Derived trabecular thickness (um) measured using micro Computed Tomography(CT) after a dose of 100 ug/kg in Vertebral Bone. Format: functional, Trabecula. Summed up:
(§2)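 Micro-CT of the fifth lumbar vertebra, measuring cancellous bone volume and architecture. Rats were 6 months old, OVX 60 days before treatment, then dosed daily for 60 days. Test-agent doses were 10–3000 µg/kg, given as a once-daily subcutaneous injection; 6 mg/kg/day was given to the positive-control group. Groups were compared with vehicle by ANOVA plus LSD test.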

Test [10] relates to Rattus norvegicus. The test can be described thus: Derived trabecular thickness (um) measured using micro Computed Tomography(CT) after a dose of 3000 ug/kg in Vertebral Bone. The test is classed as functional, Trabecula. In outline:
as §2

Usually IC50 stands for the concentration needed to halve the response being measured. A higher IC50 goes with a need for much substance. For `CP(=O)(O)CCC/C=C\C[C@@H]1[C@@H](/C=C/[C@@H](O)COc2ccccc2)[C@H](O)C[C@@H]1O`, in test [1], the IC50 was more than 10 µM. Besides, the Activity came to 28.37% in the test on Rattus norvegicus [2]; 8.51% in the test with Rattus norvegicus [3]; 23.57% in the test with Rattus norvegicus [4]; 498.01% in the test with Rattus norvegicus [5]; 20.13% in the test on Rattus norvegicus [6]. Moreover, the Endosteal eroded surface in the test on Rattus norvegicus [7] worked out at 11.83%. For the same compound, in the test with Rattus norvegicus [8], the Mineral apposition rate is 0.99 µm/day. The Derived trabecular thickness was determined as 78.7 µm with Rattus norvegicus [9] and 83.8 µm in the test on Rattus norvegicus [10].
